Laboratory results as given in ChEMBL document CHEMBL1125163, “Evolution of a series of peptidoleukotriene antagonists: synthesis and structure-activity relationships of 1,6-disubstituted indoles and indazoles” (J Med Chem, 1990).
One block for each molecule: values may come before it.

Experiments:
Cavia porcellus [1] = experiment: Percent protection was determined from the time delay to the onset of dyspnea compared to that of control guinea pig at a concentration of 100 uM/kg; assay type: functional
Method in brief: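 Conscious guinea pigs were pretreated ip with indomethacin (10 mg/kg) and propranolol (5 mg/kg). Compound was given orally in poly(ethylene glycol) 60 min before challenge with aerosolized 60 µM LTD4 for up to 5 min. End point was labored abdominal breathing, scored blind. % protection = (drug time − mean control time)/(max aerosol time − mean control time) × 100, with at least two vehicle animals per run.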

Cavia porcellus [2] = species: Cavia porcellus; experiment: Percent inhibition of the LTE4- induced contraction of guinea pig tracheal spirals at the concentration of 0.1 uM; assay type: functional; details: Trachea
Method in brief: (§1)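 Guinea pig trachea cut into spiral strips, each trachea split into paired sections. Tissue bath at 37 °C in modified Krebs buffer gassed with 95% O2/5% CO2, 2 g resting tension, 60 min stabilization. After reproducible responses to 10 nM LTE4, compound was added for 10 min, then LTE4 challenge repeated. Percent inhibition is the 2nd vs 3rd response, adjusted by subtracting the vehicle-treated paired section. Paired t test, p < 0.05.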

Cavia porcellus [3] = species: Cavia porcellus; experiment: Percent inhibition of the LTE4- induced contraction of guinea pig tracheal spirals at the concentration of 0.5 uM; assay type: functional; details: Trachea; method in brief: as §1
[4] = Selectivity ratio of the compound; assay type: functional
[5] = pKB value of the compound
Method in brief: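 Guinea pig tracheal strips at 37 °C in Krebs buffer. Cumulative LTE4 concentration-response curves were built in log increments, with responses expressed as % of the maximum to 30 µM carbachol. Antagonist was incubated 30 min before the curve, with vehicle on paired controls. EC50 came from linear regression. KB = [antagonist]/(dose ratio − 1) by the Furchgott method. One curve per tissue.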

Cavia porcellus [6] = species: Cavia porcellus; experiment: Percent inhibition of the LTE4- induced contraction of guinea pig tracheal spirals at concentration of 5 uM; assay type: functional; details: Trachea; method in brief: as §1

SMILES: COc1cc(C(=O)O)ccc1Cn1ccc2ccc(NC(=O)OC3CCCC3)cc21
- Protection (Cavia porcellus [1]): 23%
- inhibition at 0.1 µM (Cavia porcellus [2]): 61%

SMILES: CCCCOC(=O)Nc1ccc2ccn(Cc3ccc(C(=O)O)cc3OC)c2c1
- inhibition at 0.5 µM (Cavia porcellus [3]): 54%

- pKB [5]: 6
SMILES: CCCCCC(=O)Nc1ccc2ccn(Cc3ccc(C(=O)O)cc3OC)c2c1
- Selectivity ratio [4]: 100
- inhibition at 5 µM (Cavia porcellus [6]): 70%
